Data taken from paper PMC3983674 (Journal of immunology (Baltimore, Md. : 1950), 2014).
Ends that are not written are not given here.

Tests used:
[1] = tested on: caspase-like activity of proteasomes; test: Proteasome caspase-like activity in live PBMC; format: cell-based, human; settings: PI pretreatment 30 min 37°C, Fig 1C
[2] = Cytosolic peptide stability assay; settings: for A02-SL9 epitope half-life reduced by (fold vs control): average of 4 experiments, Fig 3B; for half-life: human, s9
[3] = tested on: HLA-matched B cells infected with VSVg-pseudotyped HIV; format: cell-based, human
PBMC cytosolic extracts = test: HIV epitope processing assay; format: biochemical, human
[4] = tested on: purified mouse or human 20S proteasomes; settings: ref [30]–[32]; cited from earlier work
[5] = tested on: proteasomal and aminopeptidase activities; test: Proteasomal and aminopeptidase activities in PBMC; format: cell-based, human; settings: unpublished data
[6] = tested on: tryptic activity of proteasomes; test: Proteasome tryptic activity in live PBMC; format: cell-based, human; settings: increasing concentrations, Fig 1C
In short: (§1)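 Fresh PBMC were isolated from HIV-negative donor buffy coats by Ficoll-Hypaque and pretreated for 30 min at 37°C with increasing concentrations of test compound (DMSO solutions). Digitonin (0.0025% final) was added, then Suc-LLVY-Amc (chymotryptic) or BocLRR-Amc (tryptic), each at 50 µmol/L. Fluorescence was read every 5 min at 37°C. Maximum slope, minus no-cell background, was expressed as % of the DMSO control. MG-132 (10 µmol/L) was used as the specificity control. Data are from 6–8 donors.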

aminopeptidase = test: Aminopeptidase activity in live PBMC; format: cell-based, human; settings: for Effect on aminopeptidase activities: live PBMC, increasing concentrations, Fig 1C
[7] = tested on: chymotryptic activity of proteasomes; test: Proteasome chymotryptic activity in live PBMC; format: cell-based, human; settings: PI pretreatment 30 min 37°C, increasing concentrations, Fig 1C
In short: as §1

in vitro = settings: human, s9

CC(C)c1nc(CN(C)C(=O)N[C@H](C(=O)N[C@@H](Cc2ccccc2)C[C@H](O)[C@H](Cc2ccccc2)NC(=O)OCc2cncs2)C(C)C)cs1 [Ritonavir]
Effect on proteasomal caspase-like activity [1]: did not enhance
Cytosolic stability of optimal epitopes derived from CMV, HCV, Influenza or EBV ([2]; several peptides, unpublished data): increasing
Kinetics of killing and maximum lysis by B57-ISW9 CTL [3]: enhanced
Kinetics of killing and maximum lysis by B57-KF11 CTL [3]: slower and the maximum lysis reduced
ISW9 as % of total peptides (PBMC cytosolic extracts; 3ISW9 degradation, 10 µM PI, 60 min, 3% in control): 14%
Production of A25-QW11 epitope from 3ISW9 (PBMC cytosolic extracts; supplemental figure 3): reduced
Production of B15-HL9 epitope from 3ISW9 (PBMC cytosolic extracts; supplemental figure 3): reduced
Activity of purified mouse or human 20S proteasomes and proteasome activity in immortalized cells [4]: inhibit

Nc1ccn([C@@H]2CS[C@H](CO)O2)c(=O)n1 [lamivudine, Lamivudine]
Effect on the proteasomal and aminopeptidase activities [5]: did not have any significant effect

CC(C)(C)NC(=O)[C@@H]1CN(Cc2cccnc2)CCN1C[C@@H](O)C[C@@H](Cc1ccccc1)C(=O)N[C@H]1c2ccccc2C[C@H]1O [Indinavir]
Effect on proteasomal caspase-like activity [1]: not affected
Effect on proteasome tryptic activity [6]: not affected
Killing of HIV-infected cells by A11-ATK9 CTL, reduced by (fold vs DMSO) [3]: 3 fold
Killing of HIV-infected cells by B57-KF11 CTL, reduced by (fold vs DMSO) [3]: 1.9 fold
Effect on aminopeptidase activities (aminopeptidase): no change

CC(C)(C)NC(=O)[C@@H]1C[C@@H]2CCCC[C@@H]2CN1C[C@@H](O)[C@H](Cc1ccccc1)NC(=O)[C@H](CC(N)=O)NC(=O)c1ccc2ccccc2n1 [Saquinavir]
2-ISW9 ([…]) precursor production vs control or Kaletra treatment (PBMC cytosolic extracts; 3ISW9 degradation, 10 µM): at least twice less
Activity of purified mouse or human 20S proteasomes and proteasome activity in immortalized cells [4]: inhibit

Cc1c(O)cccc1C(=O)N[C@@H](CSc1ccccc1)[C@H](O)CN1C[C@H]2CCCC[C@H]2C[C@H]1C(=O)NC(C)(C)C [Nelfinavir]
Effect on proteasomal caspase-like activity [1]: not affected
A02-SL9 epitope half-life reduced by (fold vs control) ([2]; […]): 1.25 fold
Effect on killing of HIV-infected cells by B57-ISW9 CTL [3]: had no effect
Killing of HIV-infected cells by A11-ATK9 CTL, reduced by (fold vs DMSO) [3]: 4.8 fold
Killing of HIV-infected cells by B57-ISW9 CTL, inhibited (fold vs DMSO) [3]: 1.2 fold
Killing of HIV-infected cells by B57-KF11 CTL, reduced by (fold vs DMSO) [3]: 2.44 fold
Lysis of HIV-infected cells by B57-TW10 CTL, decreased (fold vs DMSO) [3]: 1.46 fold
Activity of purified mouse or human 20S proteasomes and proteasome activity in immortalized cells [4]: inhibit

CC(C)C[C@H](NC(=O)[C@@H](O)[C@H](N)Cc1ccccc1)C(=O)O [Bestatin]
Aminopeptidase activity reduced by (fold compared to the control) (aminopeptidase; 120 µM): 20 fold
Aminopeptidase activity, max slope of fluorescence emission (aminopeptidase; PBMC, 120 µM inhibitor, Leu-amc, control max slope 145.35): 7.25

CC[C@H](C)[C@H](NC(=O)[C@H](C)N)C(=O)N[C@@H](Cc1ccccc1)C(=O)N[C@@H](CCC(N)=O)C(=O)N[C@@H](CO)C(=O)N[C@@H](CO)C(=O)N[C@@H](CCSC)C(=O)N[C@H](C(=O)N[C@@H](CCCCN)C(=O)O)[C@@H](C)O [ATK9]
half-life [2]: 37.2 min

CC[C@H](C)[C@H](NC(=O)[C@@H](NC(=O)[C@H](CCC(=O)O)NC(=O)[C@@H]1CCCN1C(=O)[C@H](CO)NC(=O)[C@H](Cc1ccccc1)NC(=O)[C@H](C)NC(=O)[C@@H](N)CCCCN)C(C)C)C(=O)N1CCC[C@H]1C(=O)N[C@@H](CCSC)C(=O)N[C@@H](Cc1ccccc1)C(=O)O [KF11]
half-life [2]: 25.7 min

CC(C)CN(C[C@@H](O)[C@H](Cc1ccccc1)NC(=O)O[C@H]1CO[C@H]2OCC[C@H]21)S(=O)(=O)c1ccc(N)cc1 [Darunavir]
Effect on proteasomal caspase-like activity [1]: not affected
Effect on chymotryptic activity of proteasome [7]: did not change
Effect on proteasome tryptic activity [6]: not affected
Effect on aminopeptidase activities (aminopeptidase): no change

CC(C)Nc1cccnc1N1CCN(C(=O)c2cc3cc(NS(C)(=O)=O)ccc3[nH]2)CC1 [Delavirdine]
Effect on the proteasomal and aminopeptidase activities [5]: did not have any significant effect

COC(=O)N[C@H](C(=O)N[C@@H](Cc1ccccc1)[C@@H](O)CN(Cc1ccc(-c2ccccn2)cc1)NC(=O)[C@@H](NC(=O)OC)C(C)(C)C)C(C)(C)C [Atazanavir]
Effect on chymotryptic activity of proteasome [7]: did not change
A02-SL9 epitope half-life reduced by (fold vs control) ([2]; PBMC extracts pretreated with 2 µM or 5 µM PI): 1.33 fold
Effect on proteasome tryptic activity [6]: not affected
Effect on aminopeptidase activities (aminopeptidase): no change

ISPRTLNAW [ISW9]
half-life (in vitro): 14.8 min
